Each structure is given as a SMILES string. Calls of active or inactive are those of the source. The calls are words filed in the database; no cut-off is given here.

Test [1] has as its target Serine/threonine-protein kinase B-raf (Homo sapiens, UniProt P15056, V600E). Description: Inhibition of human 6x-His tagged BRAF V600E mutant expressed in Sf9 cells by ELISA based kinase assay. A digest of the protocol: (§1)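 Enzyme at about 28–30 nM was preincubated with compound for 1 h at RT, then added to glutathione-plate-bound GST-MEK-His (50 μg/mL). Reaction in HEPES pH 7.0 with MgCl2 and 100 μM ATP ran 30 min at 37 °C. Read-out was anti-phospho-MEK1/2 then HRP chemiluminescence. Run in duplicate or triplicate; IC50 from a four-parameter logistic fit.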
A general note: In an ELISA, binding on a coated surface is turned into a signal by an enzyme label.

For test [2], the target named is T1, Serine/threonine-protein kinase B-raf (Homo sapiens, UniProt P15056). Briefly: Inhibition of human 6x-His tagged wild type BRAF expressed in Sf9 cells by ELISA based kinase assay. The procedure, abridged: as §1
T1 sequence (P15056 whole entry): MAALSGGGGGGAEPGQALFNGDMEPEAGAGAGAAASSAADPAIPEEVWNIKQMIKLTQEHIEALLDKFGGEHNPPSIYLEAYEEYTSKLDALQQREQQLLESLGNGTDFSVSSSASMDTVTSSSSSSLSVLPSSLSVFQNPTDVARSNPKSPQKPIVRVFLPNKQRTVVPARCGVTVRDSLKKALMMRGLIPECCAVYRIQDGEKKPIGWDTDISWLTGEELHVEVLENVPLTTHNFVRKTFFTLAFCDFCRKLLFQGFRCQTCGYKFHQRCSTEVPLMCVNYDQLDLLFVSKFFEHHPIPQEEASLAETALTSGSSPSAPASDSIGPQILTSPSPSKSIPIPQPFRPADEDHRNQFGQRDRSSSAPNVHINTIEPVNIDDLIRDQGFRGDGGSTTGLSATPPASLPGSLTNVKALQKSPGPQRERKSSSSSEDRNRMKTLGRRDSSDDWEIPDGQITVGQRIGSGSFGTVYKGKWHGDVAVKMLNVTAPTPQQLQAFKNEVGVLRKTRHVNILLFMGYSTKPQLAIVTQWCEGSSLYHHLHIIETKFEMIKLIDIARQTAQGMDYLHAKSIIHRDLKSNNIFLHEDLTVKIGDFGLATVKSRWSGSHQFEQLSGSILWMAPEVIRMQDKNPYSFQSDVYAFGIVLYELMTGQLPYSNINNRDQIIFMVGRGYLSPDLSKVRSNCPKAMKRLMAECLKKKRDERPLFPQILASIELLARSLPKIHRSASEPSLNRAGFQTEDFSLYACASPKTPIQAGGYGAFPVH
Test [3] is filed under the species Homo sapiens. Briefly: Selectivity ratio of IC50 for human 6x-His tagged wild type BRAF to IC50 for human 6x-His tagged BRAF V600E mutant.
For test [4], the target named is RAF proto-oncogene serine/threonine-protein kinase (Homo sapiens) (UniProt P04049). Description: Inhibition of CRAF assessed as residual activity at 1 uM by ELISA based kinase assay. A digest of the protocol:
(§2)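 Single-point ELISA kinase assay at 1 μM inhibitor, reading phospho-MEK on immobilized GST-MEK-His. CRAF at 20–30 nM enzyme with 100 μM ATP; BRAF WT or V600E kinase domain (Sf9-expressed, 6xHis) under the same assay conditions. Remaining activity reported as mean of n = 3.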

Test [5] has as its target Phosphatidylinositol 4,5-bisphosphate 3-kinase catalytic subunit gamma isoform (Homo sapiens) (UniProt P48736). Briefly: Inhibition of PI3Kgamma assessed as residual activity at 1 uM.
Test [6] has as its target Phosphatidylinositol 4,5-bisphosphate 3-kinase catalytic subunit alpha isoform (Homo sapiens) (UniProt P42336). Description: Inhibition of PI3Kalpha assessed as residual activity at 1 uM.
Test [7] in a line: Inhibition of GSK3 assessed as residual activity at 1 uM.
For test [8], the target named is Serine/threonine-protein kinase pim-1 (Homo sapiens) (UniProt P11309). Briefly: Inhibition of PIM1 assessed as residual activity at 1 uM.
Serine/threonine-protein kinase pim-1 (Homo sapiens), sequence (P11309 whole entry, looked up): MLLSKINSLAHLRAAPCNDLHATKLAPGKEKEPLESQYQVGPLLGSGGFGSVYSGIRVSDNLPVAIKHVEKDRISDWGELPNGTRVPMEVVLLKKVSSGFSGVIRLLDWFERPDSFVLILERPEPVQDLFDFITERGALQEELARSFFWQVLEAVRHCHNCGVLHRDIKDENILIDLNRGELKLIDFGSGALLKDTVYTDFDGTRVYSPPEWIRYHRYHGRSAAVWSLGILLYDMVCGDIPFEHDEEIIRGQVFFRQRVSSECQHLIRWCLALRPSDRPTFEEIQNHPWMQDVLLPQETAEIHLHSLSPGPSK
Test [9] addresses Serine/threonine-protein kinase PAK 1 (Homo sapiens) (UniProt Q13153). Briefly: Inhibition of PAK1 assessed as residual activity at 1 uM.
The nature of test [10]: Inhibition of p70S6K assessed as residual activity at 1 uM by scintillation counter in presence of gamma-P32 ATP. A digest of the protocol: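 p70S6K (20 nM) was preincubated with inhibitor at RT in 20 mM MOPS, 30 mM MgCl2, 0.8 μg/μL BSA, 5% DMSO, pH 7.0, with S6 kinase/Rsk2 peptide (3.6 μM). After 15 min, ATP was added to 100 μM with γ-32P ATP and run 30 min. Product was captured on P81 paper, washed with phosphoric acid, and counted by scintillation. Remaining activity was measured at 1 μM, mean of n = 3.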

Test [11] addresses T1, Serine/threonine-protein kinase B-raf. Description: Inhibition of human 6x-His tagged wild type BRAF expressed in Sf9 cells assessed as residual activity at 1 uM by ELISA based kinase assay. A digest of the protocol: as §2
Test [12] has as its system Serine/threonine-protein kinase B-raf (Homo sapiens), P15056 [V600E]. Briefly: Inhibition of human 6x-His tagged BRAF V600E mutant expressed in Sf9 cells assessed as residual activity at 1 uM by ELISA based kinase assay. The procedure, abridged: as §2
Test [13] is filed under the species Homo sapiens. Description: Antiproliferative activity against human 451LU cells harboring BRAF V600E mutant by MTS assay. It is filed as functional, cell-based. The procedure, abridged:
(§3)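 451Lu melanoma cells were grown in DMEM with 5% FBS, and primary melanocytes (FOM) and fibroblasts (FF) were taken from neonatal foreskin epidermis. Cells were seeded at 5000/well, left to adhere overnight, then exposed to rising compound doses or DMSO for 72 h. Read-out was MTS absorbance at 490 nm, normalized to DMSO wells. At least 4 wells per condition; experiment done in triplicate.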
Background: Formazan colour is commonly taken as a measure of viable cells.

The subject of the next test is FOM. Briefly: Antiproliferative activity against human FOM cells by MTS assay. It is filed as functional, cell-based. The procedure, abridged: as §3
A further test relates to FF2508. Briefly: Antiproliferative activity against human FF2508 cells by MTS assay. The test is classed as functional, cell-based. A digest of the protocol: as §3
For test [14], the system named is Serine/threonine-protein kinase B-raf (Homo sapiens), P15056 [V600E]. Description: Inhibition of B-Raf V600E mutant-mediated MEK phosphorylation in human 451LU cells by Western blotting. A general note: In western blotting, separated proteins are transferred to a membrane and probed.
Serine/threonine-protein kinase B-raf (Homo sapiens), P15056 [V600E], sequence (P15056 whole entry V600E): as the sequence (P15056 whole entry) above, with V600E counted along it

Serine/threonine-protein kinase B-raf (Homo sapiens, UniProt P15056, V600E), sequence (P15056 2-766 V600E limits assumed): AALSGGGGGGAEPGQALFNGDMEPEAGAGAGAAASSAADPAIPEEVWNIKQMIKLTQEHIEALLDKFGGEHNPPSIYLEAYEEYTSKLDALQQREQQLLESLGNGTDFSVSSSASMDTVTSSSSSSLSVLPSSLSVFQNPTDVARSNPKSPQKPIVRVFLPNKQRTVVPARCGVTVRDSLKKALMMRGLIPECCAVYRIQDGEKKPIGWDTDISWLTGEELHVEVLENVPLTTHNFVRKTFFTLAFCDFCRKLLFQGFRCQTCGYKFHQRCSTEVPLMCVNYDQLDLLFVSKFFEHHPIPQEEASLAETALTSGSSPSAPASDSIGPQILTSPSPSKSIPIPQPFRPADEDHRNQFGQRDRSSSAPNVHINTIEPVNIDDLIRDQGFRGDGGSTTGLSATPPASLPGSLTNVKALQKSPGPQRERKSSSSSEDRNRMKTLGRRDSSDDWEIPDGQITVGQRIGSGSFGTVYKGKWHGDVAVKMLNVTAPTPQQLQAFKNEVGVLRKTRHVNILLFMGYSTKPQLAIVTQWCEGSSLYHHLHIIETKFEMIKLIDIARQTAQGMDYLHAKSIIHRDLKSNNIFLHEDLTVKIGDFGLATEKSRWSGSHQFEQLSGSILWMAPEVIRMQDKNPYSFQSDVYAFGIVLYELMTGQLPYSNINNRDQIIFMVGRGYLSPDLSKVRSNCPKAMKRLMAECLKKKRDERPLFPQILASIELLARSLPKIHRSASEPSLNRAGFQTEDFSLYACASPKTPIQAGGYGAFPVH
Phosphatidylinositol 4,5-bisphosphate 3-kinase catalytic subunit gamma isoform (Homo sapiens), sequence (P48736 whole entry, looked up, canonical isoform): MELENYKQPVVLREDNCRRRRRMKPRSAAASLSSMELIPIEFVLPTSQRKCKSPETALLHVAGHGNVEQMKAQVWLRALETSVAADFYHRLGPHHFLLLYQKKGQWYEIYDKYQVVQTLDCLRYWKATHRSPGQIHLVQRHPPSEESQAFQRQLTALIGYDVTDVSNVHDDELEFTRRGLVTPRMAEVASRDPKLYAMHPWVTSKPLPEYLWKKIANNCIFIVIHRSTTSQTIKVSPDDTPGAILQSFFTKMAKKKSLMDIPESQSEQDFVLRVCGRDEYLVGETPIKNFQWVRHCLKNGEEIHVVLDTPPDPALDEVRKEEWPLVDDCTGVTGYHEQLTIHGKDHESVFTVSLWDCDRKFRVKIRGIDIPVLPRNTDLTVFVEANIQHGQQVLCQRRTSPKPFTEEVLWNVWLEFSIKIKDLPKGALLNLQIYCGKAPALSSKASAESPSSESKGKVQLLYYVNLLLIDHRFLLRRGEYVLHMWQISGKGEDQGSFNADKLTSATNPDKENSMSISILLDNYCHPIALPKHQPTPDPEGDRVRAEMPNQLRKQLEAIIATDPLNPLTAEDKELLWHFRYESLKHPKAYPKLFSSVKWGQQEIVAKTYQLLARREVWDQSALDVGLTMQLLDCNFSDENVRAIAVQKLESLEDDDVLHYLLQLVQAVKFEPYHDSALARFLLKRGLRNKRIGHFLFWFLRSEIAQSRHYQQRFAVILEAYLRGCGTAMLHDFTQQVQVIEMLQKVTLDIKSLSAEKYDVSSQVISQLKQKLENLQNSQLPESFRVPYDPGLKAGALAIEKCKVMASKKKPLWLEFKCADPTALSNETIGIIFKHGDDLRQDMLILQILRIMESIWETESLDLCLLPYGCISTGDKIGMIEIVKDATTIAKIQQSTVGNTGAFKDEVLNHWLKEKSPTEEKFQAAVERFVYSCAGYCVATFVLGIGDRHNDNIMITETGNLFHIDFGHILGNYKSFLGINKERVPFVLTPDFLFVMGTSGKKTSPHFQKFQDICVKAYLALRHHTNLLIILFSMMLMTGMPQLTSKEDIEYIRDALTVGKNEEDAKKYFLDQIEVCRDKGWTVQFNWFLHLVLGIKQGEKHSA
RAF proto-oncogene serine/threonine-protein kinase (Homo sapiens), sequence (P04049 whole entry, the tested form may be a part): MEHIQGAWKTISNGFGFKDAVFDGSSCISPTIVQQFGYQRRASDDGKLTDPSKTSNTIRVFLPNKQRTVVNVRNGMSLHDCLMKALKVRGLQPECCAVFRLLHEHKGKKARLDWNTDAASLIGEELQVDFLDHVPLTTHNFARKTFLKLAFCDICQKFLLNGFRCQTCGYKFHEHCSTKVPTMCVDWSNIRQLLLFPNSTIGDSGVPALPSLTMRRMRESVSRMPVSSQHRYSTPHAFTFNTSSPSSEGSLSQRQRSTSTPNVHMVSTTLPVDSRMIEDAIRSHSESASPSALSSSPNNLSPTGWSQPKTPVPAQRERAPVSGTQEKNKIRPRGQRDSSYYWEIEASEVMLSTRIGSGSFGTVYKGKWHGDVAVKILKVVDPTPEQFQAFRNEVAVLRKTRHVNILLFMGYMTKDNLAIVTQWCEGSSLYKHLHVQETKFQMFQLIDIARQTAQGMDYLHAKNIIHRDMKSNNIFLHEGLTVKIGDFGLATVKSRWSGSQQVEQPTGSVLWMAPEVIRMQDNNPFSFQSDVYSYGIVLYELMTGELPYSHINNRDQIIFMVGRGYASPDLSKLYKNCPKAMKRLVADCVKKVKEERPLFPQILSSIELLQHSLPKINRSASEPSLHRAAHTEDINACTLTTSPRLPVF
Serine/threonine-protein kinase PAK 1 (Homo sapiens), sequence (Q13153 whole entry): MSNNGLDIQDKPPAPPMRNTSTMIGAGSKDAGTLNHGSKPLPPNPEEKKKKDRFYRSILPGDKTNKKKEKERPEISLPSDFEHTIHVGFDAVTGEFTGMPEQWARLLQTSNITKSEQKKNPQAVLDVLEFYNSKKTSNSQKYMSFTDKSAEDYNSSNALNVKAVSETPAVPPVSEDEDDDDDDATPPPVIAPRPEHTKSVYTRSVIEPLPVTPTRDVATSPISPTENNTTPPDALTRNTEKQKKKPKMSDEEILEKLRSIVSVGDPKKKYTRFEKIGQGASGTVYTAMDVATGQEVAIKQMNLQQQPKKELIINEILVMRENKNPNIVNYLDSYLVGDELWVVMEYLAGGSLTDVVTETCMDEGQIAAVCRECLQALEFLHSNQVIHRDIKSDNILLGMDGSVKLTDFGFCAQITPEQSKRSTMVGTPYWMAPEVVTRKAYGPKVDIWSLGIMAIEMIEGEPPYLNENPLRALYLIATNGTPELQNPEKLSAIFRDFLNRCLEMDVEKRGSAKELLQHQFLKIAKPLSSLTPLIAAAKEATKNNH

For orientation: IC50 means the concentration at which inhibition is half-maximal. Regarding `O=S(=O)(Nc1cc(Sc2ccccc2)c(O)c2ccccc12)c1cccs1`, the IC50 came out at 280 nM in test [1] and 570 nM in test [2].
For the compound `O=S(=O)(Nc1ccc(O)c2ccccc12)c1cccs1`, the IC50 in test [1] worked out at 6100 nM; in [2] it was 9000 nM.
On to `O=S(=O)(Nc1cc(Sc2nc[nH]n2)c(O)c2ccccc12)c1ccc(C(F)(F)F)cc1`, for which the concentration for half-maximal inhibition (IC50) stood at 210 nM in [1] and 190 nM in test [2].
`CC(=O)Nc1ccc(S(=O)(=O)Nc2cc(Sc3nc[nH]n3)c(O)c3ccccc23)cc1`: the midpoint of inhibition in test [1], the IC50, lay at 140 nM.
In the case of `Cn1nnnc1Sc1cc(NS(=O)(=O)c2cccs2)c2ccccc2c1O`, the values for the IC50 in test [1] and in [2] were 250 nM and 320 nM, respectively.
On to `O=S(=O)(Nc1cc(Sc2nc[nH]n2)c(O)c2ccccc12)c1ccc2ccccc2c1`, for which the values for the IC50 in test [1] and in [2] were 150 nM and 400 nM, respectively.
Take `O=C(/C=C/S(=O)(=O)c1ccc(Cl)cc1)c1ccc(F)cc1`: in the test listed under Homo sapiens [3], the Ratio IC50 worked out at 2. Moreover, the IC50 in test [1] was 300 nM; in test [2], 900 nM.
Take `O=S(=O)(Nc1cc(Sc2ncn[nH]2)c(O)c2ccccc12)c1ccc(-c2ccccc2)cc1`: the Activity in test [4] amounted to 60%; in test [5], 75%; in test [6], 75%; in [7] it was 75%; in test [8] it was 75%; in [9], 75%. Moreover, the Activity in [10] is 75%; in test [11], < 10%; in test [12] it was < 10%. Further, the Ratio IC50 in the test filed under Homo sapiens [3] worked out at 2. Besides, the outcome in the test listed under Homo sapiens [13] was Active. The result with FOM and in the test on FF2508 was inactive. Besides, the inhibition result in test [14] was “Active”.
As for `COc1ccc(C(c2ccc3cccnc3c2O)N2CCOCC2)cc1` (stereo not drawn), the Ratio IC50 in the test filed under Homo sapiens [3] worked out at 2. Also, the IC50 in test [1] worked out at 900 nM; in [2], 4000 nM.
As to `O=S(=O)(Nc1cc(Sc2ncn[nH]2)c(O)c2ccccc12)c1c(F)ccc(N(Cc2ccccc2)Cc2ccccc2)c1F`, the IC50 in test [1] came to 3600 nM; in [2] it was 5800 nM.
On to `O=S(=O)(Nc1cc(Sc2ncc[nH]2)c(O)c2ccccc12)c1cccs1`, for which the Ratio IC50 in the test listed under Homo sapiens [3] came to 2. Moreover, the IC50 in [1] stood at 120 nM; in [2] it was 170 nM.
Regarding `Oc1c(C(Nc2ccccn2)c2ccco2)cc(Cl)c2cccnc12` (stereo not drawn), the IC50 in test [2] came out at 800 nM.
On to `O=S(=O)(Nc1cc(Sc2ccccn2)c(O)c2ccccc12)c1cccs1`, for which the values for the IC50 in test [1] and in [2] were 190 nM and 350 nM, respectively.
Turning to `CCCCCCCCS(=O)(=O)Nc1cc(Sc2nnc[nH]2)c(O)c2ccccc12`, the IC50 in [1] was determined as 720 nM; in test [2], 1660 nM.
For the compound `CC(=O)N1CCc2cc(S(=O)(=O)Nc3cc(Sc4nc[nH]n4)c(O)c4ccccc34)ccc21`, the IC50 stood at 140 nM in [1] and 270 nM in [2].
Consider `O=C1C(Sc2ncn[nH]2)=C/C(=N\S(=O)(=O)c2cccs2)c2ccccc21`, for which the results for the IC50 in [1] and in test [2] were 190 nM and 230 nM, respectively.
On to `CCCCCCCCCCS(=O)(=O)Nc1cc(Sc2nnc[nH]2)c(O)c2ccccc12`, for which the IC50 worked out at 1600 nM in [1] and 2100 nM in test [2].
Regarding `COc1cc(C(Nc2ccccn2)c2cc(Cl)c3cccnc3c2O)cc(Br)c1O` (stereo not drawn), the Ratio IC50 in the test filed under Homo sapiens [3] came to 2. Also, the IC50 was 700 nM in [1] and 3000 nM in [2].
For the compound `O=S(=O)(Nc1cc(Sc2cnn[nH]2)c(O)c2ccccc12)c1cccs1`, the IC50 in test [1] was 720 nM; in test [2], 1470 nM.
For `Cc1cc(C)c2c(=O)n(C(=O)c3cccs3)sc2n1`, the results for the IC50 in test [1] and in [2] were 600 nM and 400 nM, respectively.
Regarding `O=C1CCC(=O)N1c1ccc(F)c(S(=O)(=O)Nc2cc(Sc3ncn[nH]3)c(O)c3ccccc23)c1F`, the IC50 in test [1] is 670 nM; in test [2], 680 nM.
`O=S(=O)(Nc1cc(Sc2ncn[nH]2)c(O)c2ccccc12)c1c(F)c(F)c(F)c(F)c1F`: the IC50 turned out to be 520 nM in test [1] and 590 nM in test [2].
In the case of `O=S(=O)(Nc1cc(Br)c(O)c2ccccc12)c1cccs1`, the IC50 in [1] is 320 nM; in test [2] it was 340 nM.
For the compound `CC(=O)Nc1ccc(S(=O)(=O)Nc2cc(Sc3ncn[nH]3)c(O)c3ccccc23)cc1`, the Ratio IC50 in the test filed under Homo sapiens [3] was 2.
With `O=S(=O)(Nc1cc(Sc2nnc[nH]2)c(O)c2ccccc12)c1ccc(-c2ccccc2)cc1`, the IC50 was found to be 80 nM in test [1] and 220 nM in [2].
As for `O=S(=O)(Nc1cc(Cl)c(O)c2ccccc12)c1cccs1`, the IC50 in test [1] came to 380 nM; in [2] it was 450 nM.
In the case of `Oc1c(C(Nc2cccnc2)c2ccsc2)ccc2cccnc12` (stereo not drawn), the Ratio IC50 in the test listed under Homo sapiens [3] is 2. In addition, the IC50 in test [1] came to 800 nM; in test [2] it was 2000 nM.

(Values after ChEMBL document CHEMBL2086356, “Identification of a novel family of BRAF(V600E) inhibitors” (J Med Chem, 2012).)
